≈ marks a conversion by molar mass, not a printed value.
Columns and labels:
Nucleic Acid [1] = experiment: Association constant against polynucleotide poly (dG-dC); assay type: nucleic-acid assay
Outline: (§1)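 Competition with ethidium bromide binding at 25 °C in 0.01 M cacodylate buffer, pH 7.0, with 1.26 μM ethidium bromide and 1 μM polynucleotide. Bound ethidium is estimated from its fluorescence increase (V = 34 for poly(dA-dT), 25 for poly(dG-dC)). IC50 for 50% ethidium displacement comes from a fitted competition sigmoid. Kapp is calculated from IC50 assuming a binding size of four base pairs.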

Nucleic Acid [2] = experiment: Ratio of association constant of poly (dA-dT) and poly (dG-dC); assay type: nucleic-acid assay
Outline: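 Kapp for poly(dA-dT) and for poly(dG-dC) is each determined by ethidium bromide competition in 0.01 M cacodylate, pH 7.0, 25 °C, with 1.26 μM ethidium and 1 μM polynucleotide. IC50 comes from a fitted competition sigmoid and is converted to Kapp assuming a four-base-pair binding size. The ratio is taken between the two polynucleotides.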

Nucleic Acid [3] = experiment: Association constant against the polynucleotide poly (dA-dT).; assay type: nucleic-acid assay; outline: as §1
Vero [4] = experiment: Minimum inhibitory concentration required to reduce parainfluenza virus-3 induced cytopathogenicity by 50% in african green monkey (VeroB) cells; assay type: functional, Human respirovirus 3; settings: Chlorocebus sabaeus
Outline: (§2)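 Cell cultures (PRK, HeLa or Vero B) are infected at 100 × CCID50. Cytopathogenicity is recorded once it reaches completion in the untreated virus-infected controls. The minimum inhibitory concentration is given in μg/mL.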

Sindbis virus = experiment: Minimum inhibitory concentration required to reduce Sindbis virus induced cytopathogenicity by 50% in african green monkey (VeroB) cells; assay type: functional; outline: as §2
Human alphaherpesvirus 2 = experiment: Minimum inhibitory concentration required to reduce herpes simplex virus-2(G) induced cytopathogenicity by 50% in primary rabbit kidney cells (PRK); assay type: functional; outline: as §2
Vero [5] = experiment: Minimum inhibitory concentration required to reduce Coxsackie virus B4 induced cytopathogenicity by 50% in african green monkey (VeroB) cells; assay type: functional, Coxsackievirus B4; settings: Chlorocebus sabaeus; outline: as §2
[6] = system: Vesicular stomatitis virus; experiment: Minimum inhibitory concentration required to reduce vesicular stomatitis virus induced cytopathogenicity by 50% in primary rabbit kidney cells (PRK); assay type: functional
Vero [7] = experiment: Minimum cytotoxic concentration required to cause a microscopically detectable alteration of normal cell morphology and show antiviral activity in african green monkey (Vero B) cells; assay type: functional; settings: Chlorocebus sabaeus
HeLa [8] = experiment: Minimum inhibitory concentration required to reduce Coxsackie virus B4 induced cytopathogenicity by 50% in HeLa cells; assay type: functional; settings: Homo sapiens; outline: as §2
HeLa [9] = experiment: Minimum cytotoxic concentration required to cause a microscopically detectable alteration of normal cell morphology and show antiviral activity in HeLa cells; assay type: functional; settings: Homo sapiens
Outline: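 HeLa cell cultures exposed to compound for the same duration as the antiviral assay, then examined microscopically. The minimum cytotoxic concentration is the lowest level causing detectable alteration of normal cell morphology. Values are in μg/mL.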

[10] = Dose required to inhibit Human T-Lymphoblast (Molt/4F) cell proliferation by 50%; assay type: functional; settings: read-out: CD50 (the source's name)
Human alphaherpesvirus 1 = experiment: Minimum inhibitory concentration required to reduce herpes simplex virus-1 (KOS) induced cytopathogenicity by 50% in primary rabbit kidney cells(PRK); assay type: functional; outline: as §2
Oryctolagus cuniculus = species on record: Oryctolagus cuniculus; experiment: Minimum cytotoxic concentration required to cause a microscopically detectable alteration of normal cell morphology and show antiviral activity in primary rabbit kidney (PRK) cells; assay type: functional
Raji = experiment: Dose required to inhibit Human B-Lymphoblast (Raji) cell proliferation by 50%; assay type: functional; settings: read-out: CD50 (the source's name)
[11] = system: Mammalian orthoreovirus 1; experiment: Minimum inhibitory concentration required to reduce reovirus-1 induced cytopathogenicity by 50% in african green monkey (VeroB)cells; assay type: functional; outline: as §2
Semliki Forest virus = experiment: Minimum inhibitory concentration required to reduce semliki forest virus induced cytopathogenicity by 50% in african green monkey (VeroB) cells; assay type: functional; outline: as §2
L1210 = experiment: Dose required to inhibit Murine leukemia (L1210) cell proliferation by 50%; assay type: functional; settings: Mus musculus, read-out: CD50 (the source's name)
FM3A = experiment: In vitro inhibition of FM3A (murine mammary carcinoma) cell proliferation.; assay type: functional; settings: Mus musculus, read-out: CD50 (the source's name)

With `Cn1cc(NC(=O)c2cc(NC(=O)c3cc(NC=O)cn3C)cn2C)cc1C(=O)NCCC(=N)N` the K app (Nucleic Acid [1]) was 25000 M⁻¹, the Ratio (Nucleic Acid [2]) was 3400 and the K app (Nucleic Acid [3]) was 8.5e+07 M⁻¹.
`C[C@H](NC(=O)[C@H](C)NC(=O)[C@H](C)NC(=O)c1cc(NC(=O)c2cc(NC(=O)CNC(=N)N)cn2C)cn1C)C(=O)O` showed an MIC (Vero [4]) of over 400 µg/mL, a K app (Nucleic Acid [1]) of 5000 M⁻¹ and an MIC (Sindbis virus) of over 400 µg/mL. For the same compound, the MIC (Human alphaherpesvirus 2) was over 400 µg/mL, the MIC (Vero [5]) was over 400 µg/mL and the MIC [6] was over 400 µg/mL. For the same compound, the MCC (Vero [7]) was over 400 µg/mL, the MIC (HeLa [8]) was over 400 µg/mL and the MCC (HeLa [9]) was over 400 µg/mL. The CC50 [10] was over 100 µg/mL, the MIC (Human alphaherpesvirus 1) was over 400 µg/mL and the MCC (Oryctolagus cuniculus) was over 400 µg/mL. For the same compound, the CC50 (Raji) was over 100 µg/mL, the MIC [11] was over 200 µg/mL and the MIC (Semliki Forest virus) was over 400 µg/mL. It also gave a CC50 (L1210) of over 100 µg/mL, a CC50 (FM3A) of over 100 µg/mL and a Ratio (Nucleic Acid [2]) of under 0.02. It also gave a K app (Nucleic Acid [3]) of under 100 M⁻¹.
In the case of `CC(NC(=O)c1cc(NC(=O)c2cc(NC(=O)CNC(=N)N)cn2C)cn1C)C(=O)OC(C)(C)C` (centres undefined), the MIC (Vero [4]) is reported as over 400 µg/mL, the K app (Nucleic Acid [1]) is reported as 10000 M⁻¹ and the MIC (Sindbis virus) is reported as over 400 µg/mL. For the same compound, the MIC (Human alphaherpesvirus 2) was over 400 µg/mL, the MIC (Vero [5]) was over 400 µg/mL and the MIC [6] was over 400 µg/mL. For the same compound, the MCC (Vero [7]) was over 400 µg/mL, the MIC (HeLa [8]) was over 400 µg/mL and the MCC (HeLa [9]) was over 400 µg/mL. It also gave a CC50 [10] of over 100 µg/mL, an MIC (Human alphaherpesvirus 1) of over 400 µg/mL and an MCC (Oryctolagus cuniculus) of over 400 µg/mL. It also gave a CC50 (Raji) of over 100 µg/mL, an MIC [11] of over 400 µg/mL and an MIC (Semliki Forest virus) of over 400 µg/mL. It also gave a CC50 (L1210) of over 100 µg/mL, a CC50 (FM3A) of over 100 µg/mL and a Ratio (Nucleic Acid [2]) of 0.87. It also gave a K app (Nucleic Acid [3]) of 8700 M⁻¹.
Work on `CC(NC(=O)c1cc(NC(=O)c2cc(NC(=O)CNC(=N)N)cn2C)cn1C)C(=O)NC(C)C(=O)OC(C)(C)C` (centres undefined) yielded an MIC (Vero [4]) of over 400 µg/mL, a K app (Nucleic Acid [1]) of 700 M⁻¹ and an MIC (Sindbis virus) of over 400 µg/mL. For the same compound, the MIC (Human alphaherpesvirus 2) was over 200 µg/mL, the MIC (Vero [5]) was over 400 µg/mL and the MIC [6] was over 200 µg/mL. For the same compound, the MCC (Vero [7]) was over 400 µg/mL, the MIC (HeLa [8]) was over 400 µg/mL and the MCC (HeLa [9]) was over 400 µg/mL. The CC50 [10] was over 100 µg/mL, the MIC (Human alphaherpesvirus 1) was over 200 µg/mL and the MCC (Oryctolagus cuniculus) was over 200 µg/mL. It also gave a CC50 (Raji) of 54.7 µg/mL (≈ 97.7 µM), an MIC [11] of over 200 µg/mL and an MIC (Semliki Forest virus) of over 400 µg/mL. The CC50 (L1210) was over 100 µg/mL, the CC50 (FM3A) was over 100 µg/mL and the Ratio (Nucleic Acid [2]) was 6.29. For the same compound, the K app (Nucleic Acid [3]) was 4400 M⁻¹.
`Cn1cc(NC(=O)c2cc([N+](=O)[O-])cn2C)cc1C(=O)NCCCNCCCCN` showed an MIC (Vero [4]) of over 200 µg/mL, a K app (Nucleic Acid [1]) of 82000 M⁻¹ and an MIC (Sindbis virus) of over 400 µg/mL. The MIC (Human alphaherpesvirus 2) was over 200 µg/mL, the MIC (Vero [5]) was over 200 µg/mL and the MIC [6] was over 100 µg/mL. It also gave an MCC (Vero [7]) of over 400 µg/mL, an MIC (HeLa [8]) of over 400 µg/mL and an MCC (HeLa [9]) of over 400 µg/mL. It also gave a CC50 [10] of over 100 µg/mL, an MIC (Human alphaherpesvirus 1) of over 200 µg/mL and an MCC (Oryctolagus cuniculus) of over 200 µg/mL. The CC50 (Raji) was over 100 µg/mL, the MIC [11] was over 200 µg/mL and the MIC (Semliki Forest virus) was over 400 µg/mL. It also gave a CC50 (L1210) of over 100 µg/mL, a Ratio (Nucleic Acid [2]) of 5.37 and a K app (Nucleic Acid [3]) of 440000 M⁻¹.
`Cn1cc(NC(=O)c2cc([N+](=O)[O-])cn2C)cc1C(=O)O` showed an MIC (Vero [4]) of over 200 µg/mL, an MIC (Sindbis virus) of over 400 µg/mL and an MIC (Human alphaherpesvirus 2) of over 400 µg/mL. For the same compound, the MIC (Vero [5]) was 150 µg/mL (≈ 513 µM), the MIC [6] was over 400 µg/mL and the MCC (Vero [7]) was over 400 µg/mL. It also gave an MIC (HeLa [8]) of over 400 µg/mL, an MCC (HeLa [9]) of over 400 µg/mL and a CC50 [10] of over 100 µg/mL. For the same compound, the MIC (Human alphaherpesvirus 1) was over 400 µg/mL, the MCC (Oryctolagus cuniculus) was over 400 µg/mL and the CC50 (Raji) was over 100 µg/mL. It also gave an MIC [11] of over 400 µg/mL, an MIC (Semliki Forest virus) of over 400 µg/mL and a CC50 (L1210) of over 100 µg/mL. It also gave a CC50 (FM3A) of over 100 µg/mL.
In the case of `CC(NC(=O)C(C)NC(=O)c1cc(NC(=O)c2cc(NC(=O)CNC(=N)N)cn2C)cn1C)C(=O)O` (centres undefined), the MIC (Vero [4]) is reported as over 400 µg/mL, the K app (Nucleic Acid [1]) is reported as 1200 M⁻¹ and the MIC (Sindbis virus) is reported as over 400 µg/mL. The MIC (Human alphaherpesvirus 2) was over 400 µg/mL, the MIC (Vero [5]) was over 400 µg/mL and the MIC [6] was over 400 µg/mL. For the same compound, the MCC (Vero [7]) was over 400 µg/mL, the MIC (HeLa [8]) was over 400 µg/mL and the MCC (HeLa [9]) was over 400 µg/mL. The CC50 [10] was over 100 µg/mL, the MIC (Human alphaherpesvirus 1) was over 400 µg/mL and the MCC (Oryctolagus cuniculus) was over 400 µg/mL. For the same compound, the CC50 (Raji) was over 100 µg/mL, the MIC [11] was over 200 µg/mL and the MIC (Semliki Forest virus) was over 400 µg/mL. The CC50 (L1210) was over 100 µg/mL, the CC50 (FM3A) was over 100 µg/mL and the Ratio (Nucleic Acid [2]) was 1. It also gave a K app (Nucleic Acid [3]) of 1200 M⁻¹.
For `COC(=O)c1cc(NC(=O)c2cc([N+](=O)[O-])cn2C)cn1C`, the MIC (Vero [4]) was over 10 µg/mL, the MIC (Sindbis virus) was over 10 µg/mL and the MIC (Human alphaherpesvirus 2) was over 10 µg/mL. It also gave an MIC (Vero [5]) of over 10 µg/mL, an MIC [6] of over 40 µg/mL and an MCC (Vero [7]) of over 40 µg/mL. The MIC (HeLa [8]) was over 40 µg/mL, the MCC (HeLa [9]) was over 40 µg/mL and the CC50 [10] was over 100 µg/mL. The MIC (Human alphaherpesvirus 1) was over 10 µg/mL, the MCC (Oryctolagus cuniculus) was over 40 µg/mL and the CC50 (Raji) was over 100 µg/mL. For the same compound, the MIC [11] was over 10 µg/mL, the MIC (Semliki Forest virus) was over 10 µg/mL and the CC50 (L1210) was over 100 µg/mL. It also gave a CC50 (FM3A) of over 100 µg/mL.
